# According to ChEMBL document CHEMBL1146361, “Studies on acyclic pyrimidines as inhibitors of mycobacteria” (Bioorg Med Chem, 2007):
# Calls of active or inactive are those of the source. No cut-off for these calls is given here.
# Legend:
# [1] = system: Mycobacterium avium; assay: Antimycobacterial activity against Mycobacterium avium ATCC 25291; assay type: functional; parameters: concentration or dose not given beside the values
# Outline: (§1)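 Compounds in DMSO (100× highest final concentration), diluted in 7H9GC; tested at 100, 50, 10 and 1 µg/mL in triplicate, three experiments. Frozen inoculum diluted in 7H9GC. Read visually and spectrophotometrically. […], mean given. Visual MIC = lowest concentration preventing blue-to-pink change.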
# [2] = system: Staphylococcus epidermidis; assay: Antibacterial activity against Staphylococcus epidermidis up to 100 ug/ml after 16 to 20 hrs by broth microdilution method; assay type: functional, organism-based
# [3] = system: Enterococcus faecalis; assay: Antibacterial activity against Enterococcus faecalis up to 100 ug/ml after 16 to 20 hrs by broth microdilution method; assay type: functional, organism-based
# [4] = system: Staphylococcus aureus; assay: Antibacterial activity against Staphylococcus aureus up to 100 ug/ml after 16 to 20 hrs by broth microdilution method; assay type: functional, organism-based
# [5] = system: Streptococcus pneumoniae; assay: Antibacterial activity against Streptococcus pneumoniae up to 100 ug/ml after 16 to 20 hrs by broth microdilution method; assay type: functional, organism-based
# [6] = system: Bacillus subtilis; assay: Antibacterial activity against Bacillus subtilis up to 100 ug/ml after 16 to 20 hrs by broth microdilution method; assay type: functional, organism-based
# [7] = system: Salmonella typhimurium; assay: Antibacterial activity against Salmonella Typhimurium up to 100 ug/ml after 16 to 20 hrs by broth microdilution method; assay type: functional, organism-based; settings: Salmonella enterica subsp. enterica serovar Typhimurium
# [8] = system: Pseudomonas aeruginosa; assay: Antibacterial activity against Pseudomonas aeruginosa up to 100 ug/ml after 16 to 20 hrs by broth microdilution method; assay type: functional, organism-based
# [9] = system: Mycobacterium tuberculosis; assay: Antimycobacterial activity against Mycobacterium tuberculosis H37Ra by MABA; assay type: functional; parameters: concentration or dose not given beside the values; outline: as §1
# [10] = system: Proteus vulgaris; assay: Antibacterial activity against Proteus vulgaris up to 100 ug/ml after 16 to 20 hrs by broth microdilution method; assay type: functional, organism-based
# [11] = system: Escherichia coli; assay: Antibacterial activity against Escherichia coli up to 100 ug/ml after 16 to 20 hrs by broth microdilution method; assay type: functional, organism-based
# [12] = system: Mycobacterium tuberculosis; assay: Antimycobacterial activity against Mycobacterium tuberculosis H37Ra at 50 ug/mL after 24 to 48 hrs by MABA; assay type: functional; outline: as §1
# [13] = system: Mycobacterium tuberculosis; assay: Antimycobacterial activity against Mycobacterium tuberculosis H37Ra at 100 ug/mL after 24 to 48 hrs by MABA; assay type: functional; outline: as §1
# [14] = system: Mycobacterium tuberculosis; assay: Antimycobacterial activity against Mycobacterium tuberculosis H37Ra at 10 ug/mL after 24 to 48 hrs by MABA; assay type: functional; outline: as §1
# [15] = system: HepG2; assay: Toxicity against HepG2 cells; assay type: functional, cell-based; settings: Homo sapiens
# [16] = system: Mycobacterium avium; assay: Antimycobacterial activity against Mycobacterium avium ATCC 25291 at 50 ug/mL after 24 to 48 hrs by MABA; assay type: functional; outline: as §1
# [17] = system: Mycobacterium avium; assay: Antimycobacterial activity against Mycobacterium avium ATCC 25291 at 100 ug/mL after 24 to 48 hrs by MABA; assay type: functional; outline: as §1
SMILES,Inhibition [1],Activity [2],Activity [3],Activity [4],Activity [5],Activity [6],Activity [7],Activity [8],Inhibition [9],Activity [10],Activity [11],inhibition at 50 µg/mL [12],inhibition at 100 µg/mL [13],inhibition at 10 µg/mL [14],Activity [15],inhibition at 50 µg/mL [16],inhibition at 100 µg/mL [17]
O=c1[nH]c(=O)n(COC(CO)CO)cc1I [IODACYCLUR],0%,inactive,inactive,inactive,inactive,inactive,inactive,inactive,0%,inactive,inactive,,,,,,
O=c1[nH]c(=O)n(COCCO)cc1I,0%,inactive,inactive,inactive,inactive,inactive,inactive,inactive,0%,inactive,inactive,,,,,,
CCCCCC#Cc1cn(COCCO)c(=O)[nH]c1=O,0%,inactive,inactive,inactive,inactive,inactive,inactive,inactive,0%,inactive,inactive,,,,,,
O=c1[nH]c(=O)n(COCCO)cc1Cl,0%,inactive,inactive,inactive,inactive,inactive,inactive,inactive,0%,inactive,inactive,,,,,,
CCc1cn(COCCO)c(=O)[nH]c1=O,0%,inactive,inactive,inactive,inactive,inactive,inactive,inactive,0%,inactive,inactive,,,,,,
[N-]=[N+]=NC(CBr)c1cn(COCCO)c(=O)[nH]c1=O (configuration not stated),,inactive,inactive,inactive,inactive,inactive,inactive,inactive,,inactive,inactive,100%,100%,50%,Not toxic,100%,
CCCCCCCCCCC#Cc1cn(COC(CO)CO)c(=O)[nH]c1=O,,inactive,inactive,inactive,inactive,inactive,inactive,inactive,,inactive,inactive,100%,100%,50%,Not toxic,25%,100%
C=C(N=[N+]=[N-])c1cn(COC(CO)CO)c(=O)[nH]c1=O,0%,inactive,inactive,inactive,inactive,inactive,inactive,inactive,0%,inactive,inactive,,,,,,
CCCCCCCCCCC#Cc1cn(COCCO)c(=O)n(C#CCCCCCCCCCC)c1=O,0%,inactive,inactive,inactive,inactive,inactive,inactive,inactive,0%,inactive,inactive,,,,,,
O=c1[nH]c(=O)n(COCCO)cc1F,0%,inactive,inactive,inactive,inactive,inactive,inactive,inactive,0%,inactive,inactive,,,,,,
[N-]=[N+]=NC(CBr)c1cn(COC(CO)CO)c(=O)[nH]c1=O (configuration not stated),0%,inactive,inactive,inactive,inactive,inactive,inactive,inactive,0%,inactive,inactive,,,,,,
O=c1[nH]c(=O)n(COCCO)cc1Br,0%,inactive,inactive,inactive,inactive,inactive,inactive,inactive,0%,inactive,inactive,,,,,,
O=c1[nH]c(=O)n(COCCO)cc1[N+](=O)[O-],0%,inactive,inactive,inactive,inactive,inactive,inactive,inactive,0%,inactive,inactive,,,,,,
Cc1cn(COCCO)c(=O)[nH]c1=O,0%,inactive,inactive,inactive,inactive,inactive,inactive,inactive,0%,inactive,inactive,,,,,,
Nc1cn(COCCO)c(=O)[nH]c1=O,0%,inactive,inactive,inactive,inactive,inactive,inactive,inactive,0%,inactive,inactive,,,,,,
[N-]=[N+]=NC(CI)c1cn(COC(CO)CO)c(=O)[nH]c1=O (configuration not stated),0%,inactive,inactive,inactive,inactive,inactive,inactive,inactive,0%,inactive,inactive,,,,,,
O=c1ccn(COCCO)c(=O)[nH]1,0%,inactive,inactive,inactive,inactive,inactive,inactive,inactive,0%,inactive,inactive,,,,,,
C=Cc1cn(COC(CO)CO)c(=O)[nH]c1=O,0%,inactive,inactive,inactive,inactive,inactive,inactive,inactive,0%,inactive,inactive,,,,,,
[N-]=[N+]=NC(CCl)c1cn(COC(CO)CO)c(=O)[nH]c1=O (configuration not stated),0%,inactive,inactive,inactive,inactive,inactive,inactive,inactive,0%,inactive,inactive,,,,,,
C=Cc1cn(COCCO)c(=O)[nH]c1=O,0%,inactive,inactive,inactive,inactive,inactive,inactive,inactive,0%,inactive,inactive,,,,,,
